Source: PubChem
Most compounds without a hit are left out; they make up all but 4.9% or so of the library.
STAT3 inh: inhibitors of IL-6 induced STAT3 signaling. U3A cells, IL-6 STAT3-luciferase reporter, luminescence; host cell line lacks STAT1. inhibition, % at 5.5 µM. 190,000 tested, 0.89% active. AID 862;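 active = inhibition above the mean inhibition across all screened compounds plus 3 SD, cut at about 44% in these data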;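 also: 0% = DMSO only wells and 100% = 100 µM nifuroxazide control wells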
APP 5'UTR act: APP 5'UTR luciferase reporter activation. SH-SY5Y APP 5'UTR luciferase reporter, luminescence; zero percent = DMSO vehicle wells. activation, % at 2 µM. 190,000 tested, 1% active;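 active = activation above a set limit, based on mean plus 3 SD of controls, cut at about 140% in these data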
STAT1 activator: increases IFN-gamma driven STAT1 reporter signal | activation (% of control), % at 5.5 µM | 200,000 tested, 2.6% active | AID 932 | NIH 3T3 STAT1-luciferase reporter, luminescence; 100% = IFN-gamma alone, no compound;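 active = activation above the screen-wide mean activation plus 3 SD, cut at about 130% in these data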;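 also: raw ratio to IFN-gamma control signal so 100% means no change and 0% no light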
NF-kB expr up: raises NF-kB expression in human neuronal cells; fold change at 12.5 µM; 190,000 tested, 1.6% active; NF-kB reporter expression; hits give high values; AID 1239; in the data active = fold change above about 3.3
STAT3 act: activators of IL-6 induced STAT3 signaling. U3A cells, IL-6 STAT3-luciferase reporter, luminescence; 100% = signal with IL-6 EC80 alone. activation (% of control), % at 5.6 µM. 190,000 tested, 0.91% active;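 active = activation above the screen-wide mean of compound activation plus 3 SD, cut at about 130% in these data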;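 also: 0% = background luminescence of wells with medium and substrate only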
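system = STAT3-luciferase reporter U3A cells | reagent = IL-6 stimulus at 33 ng/mL final | timing = 1 h compound pre-exposure, 6 h IL-6 stimulation, 37 °C | measured by = luminescence | evaluation = % activation versus median of IL-6-stimulated wells | control set = IL-6-only wells as 100% reference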
STAT1 inh: inhibitors of IFN-gamma induced STAT1 signaling. NIH 3T3 STAT1-luciferase reporter, luminescence. 200,000 tested, 0.35% active. inhibition, % at 5.5 µM;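 active = inhibition above a set limit, the mean inhibition across all tested compounds plus 3 SD, cut at about 34% in these data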;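 also: 0% = IFN-gamma with DMSO and 100% = IFN-gamma with 300 µM nifuroxazide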
STAT1 activ conf: STAT1 activation, confirmation assay; 1,200 tested, 97% active; shares compounds with STAT1 activator; activation (% of control), % at 5.7 µM; NIH 3T3 STAT1-luciferase reporter, IFN-gamma potentiation, luminescence; 100% = IFN-gamma EC80 alone, no compound;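 active = activation above a set limit carried over from the earlier primary STAT1 screen, cut at about 140% in these data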;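 also: simple ratio to median IFN-gamma plus DMSO wells so 0% means no light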
NFkB act STAT1ct: counter-screen for STAT1 activators: NF-kappaB activation; shares compounds with STAT1 activator; HEK293T NF-kB luciferase reporter, TNF-alpha stimulated, luminescence; 100% = TNF-alpha with vehicle only; activation (% of control), % at 5.7 µM; 1,200 tested, 43% active;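 active = activation above the mean of solvent-only control wells plus 3 SD, set per campaign, cut at about 130% in these data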;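 also: TNF-alpha given at a submaximal dose yielding about 80% of full reporter signal; values are well signal over median control so 100% means no change and 0% no light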
STAT3 act 2: counter-screen for STAT1 activators: human STAT3 activation; shares compounds with STAT1 activator; U3A cells STAT3-luciferase reporter, IL-6, luminescence; cells lack STAT1; 100 = IL-6 alone, no compound effect; activation (% of control), % at 5.7 µM; 1,200 tested, 46% active; AID 1316;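 active = activation above the solvent-only control well mean plus 3 SD, set per plate batch, cut at about 110% in these data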;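 also: 0% = no luminescence and 100% = median IL-6 plus DMSO wells; higher means more STAT3 reporter activation so hits are non-selective activators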
The depositor's hits bear a star; / = no result shown.

SMILES	STAT3 inh	APP 5'UTR act	STAT1 activator	NF-kB expr up	STAT3 act	STAT1 inh	STAT1 activ conf	NFkB act STAT1ct	STAT3 act 2
Cc1cc(N2CCN(C)CC2)n2cc(-c3ccc(F)cc3)nc2n1	15	-1	103	1.3	96	-3	/	/	/
CCOC(=O)CSc1nc2cc(C)ccc2cc1C#N	-7	135	153*	7.1*	108	-58	213*	139*	110
Cc1cc(C(=O)Nc2ccccc2)oc1C	15	98	155*	3.5*	91	-60	170*	136*	110
COc1cccc2cc(-c3cn4ccc(C)cc4n3)c(=O)oc12	20	87	169*	/	86	-76	218*	134*	105
Cc1ccc(C)c(S(=O)(=O)N2CCCOC2CNC(=O)C(=O)NCCC2=CCCCC2)c1 (stereo not drawn)	-1	-28	89	1.1	99	14	/	/	/
O=C(Cc1nc2ccccc2[nH]c1=O)c1ccccc1	-25	160*	175*	0.97	129	-84	196*	123	155*
Oc1ccc(/C=N/Nc2ccc(C(F)(F)F)cn2)cc1	19	127	168*	4.8*	87	-76	172*	108	99
Nc1ccc(NC(=O)NC2CCCCC2)cc1	12	4	115	1.4	95	-16	/	/	/
CCOC(=O)C1=C(C)N(CCCCCC(=O)O)C(=O)NC1c1ccccc1OC(=O)c1cccs1 (stereo not drawn)	-5	0	99	1.2	102	1	/	/	/
Cc1nc(-c2ccc(NC(=O)c3ccccc3Br)cc2)cs1	4	79	151*	4.8*	96	-57	174*	129	102
CCOc1ccc(C(=O)Nc2ccccc2-c2ccccc2)cc1Cl	26	0	101	1.2	83	-1	/	/	/
O=C(/C=C/c1ccco1)Nc1ccc(N2CCCC2)cc1	-15	121	158*	1.1	113	-67	187*	139*	113*
Cc1ccc2nc(NC(=O)c3ccc(OCC4CCCO4)cc3)sc2c1 (stereo not drawn)	4	37	158*	1.3	96	-62	148*	116	91
COc1ccc(C(=O)NC(=S)Nc2ccccc2F)cc1	2	116	158*	3	96	-66	171*	134*	100
Cc1ccc(-n2c(C)cc(C(=O)CSc3nnnn3C)c2C)cc1	21	168*	162*	5.4*	84	-67	201*	130	114*
Cc1c(C(=O)NCC2CCCO2)oc2ccc3c(c12)C(=O)CC(C)(C)O3 (stereo not drawn)	21	156*	155*	3.4*	85	-61	209*	122	126*
O=C(Nc1ccc2nsnc2c1)c1ccc2c(c1)OCO2	32	150*	154*	7*	72	-58	214*	126	95
COCCn1c(C)cc(C(=O)Cn2nc(C(=O)O)c3ccccc3c2=O)c1C	15	44	128	1.7	92	-30	/	/	/
COc1ccc(Cl)cc1C(=O)NNC(=O)c1cccc([N+](=O)[O-])c1	23	5	99	1	85	-2	/	/	/
CCC/C=N/Nc1nc2ccccc2s1	-5	82	163*	6*	112	-71	225*	143*	127*
O=C(/C=C/c1cccs1)Nc1cccc(NC(=O)/C=C/c2cccs2)n1	-1	45	121	0.71	105	-23	/	/	/
CCOC(=O)c1c(NC(=O)CSc2nnc3ccccn23)sc2c1CCC2	8	0	101	1.2	92	0	/	/	/
Cc1ccc(-n2ncc3c(NCc4ccco4)ncnc32)cc1C	8	129	154*	4.7*	100	-58	181*	140*	106
CC(C)(C)C(=O)Nc1nc(-c2ccccc2)ns1	11	144*	165*	5.9*	94	-71	200*	129	110
CCOc1cc(NC(=S)NCCc2ccccc2)c(OCC)cc1NC(C)=O	-8	-11	102	1	109	-4	/	/	/
SMILES	STAT3 inh	APP 5'UTR act	STAT1 activator	NF-kB expr up	STAT3 act	STAT1 inh	STAT1 activ conf	NFkB act STAT1ct	STAT3 act 2
N#Cc1ccc(NC(=O)COC(=O)CCNS(=O)(=O)c2ccccc2)cc1	0	-7	104	1	100	-4	/	/	/
Cc1cccc(OCCCC(=O)NCc2ccco2)c1	-3	14	100	1	107	0	/	/	/
C=CCSc1nncn1/N=C/c1ccc(OC)cc1	-25	111	184*	3.4*	125	-92	201*	146*	133*
CC1CCCN(c2ccc(C(=O)NCc3cccs3)cn2)C1 (stereo not drawn)	6	60	112	2.3	96	-13	/	/	/
Fc1cccc(Cl)c1Cc1noc(/C=C/c2ccccc2)n1	12	48	121	1.6	99	-23	/	/	/
Nc1ccc(-c2nc3ccc([N+](=O)[O-])cc3[nH]2)cc1	5	72	182*	7.1*	94	-92	233*	147*	120*
Fc1ccccc1OCCSc1nnnn1-c1ccccc1	14	162*	161*	6.7*	91	-53	219*	124	115*
N/C(=N\OC(=O)c1cccc(F)c1)c1ccccc1	-6	94	166*	2.4	116	-73	169*	123	114*
Cc1cc(C)n2c(=O)c3ccc(Cl)cc3nc2c1C#N	12	-4	108	1.1	98	-11	/	/	/
Cc1cc(NC(=O)CCSc2ccccc2)ccc1Br	-10	28	109	1.6	112	-10	/	/	/
O=C(c1ccc(F)cc1)c1cnc(Nc2ccccc2)s1	-9	126	153*	2.4	109	-58	203*	135*	124*
Cc1ccc(-n2nc3ccc(NC(=O)c4ccc5c(c4)OCO5)cc3n2)cc1	-8	8	104	1.2	109	-4	/	/	/
COCCNc1nnc(SC(C)C(=O)Nc2ccc(-c3nc4ccc(C)cc4s3)cc2)s1 (stereo not drawn)	20	-14	160*	4.5*	82	-66	200*	123	102
CC1CCc2nc(/C(C#N)=C/c3ccncc3)sc2C1 (stereo not drawn)	14	47	152*	1.1	90	-60	160*	130	94
COCCn1nnnc1C(c1cccs1)N1CCN2CCCC2C1 (stereo not drawn)	9	2	100	1.4	94	-2	/	/	/
